Measurements taken from ChEMBL document CHEMBL3734701, “Synthesis and antibacterial activity of 4″-O-(trans-β-arylacrylamido)carbamoyl azithromycin analogs” (2015).
≈ marks a conversion by molar mass, not a printed value.

What was measured:
Type in all cases: functional
Staphylococcus aureus [1] = assay: Antibacterial activity against erythromycin-susceptible Staphylococcus aureus ATCC 25923 by broth microdilution method
Method in brief: (§1)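 Broth microdilution MIC following the NCCL-recommended method. Panel of sensitive and resistant Gram-positive strains: S. pyogenes S2 (erythromycin-susceptible clinical isolate), S. aureus ATCC25923 and S. pneumoniae ATCC49619 (erythromycin-susceptible). Azithromycin and clarithromycin were run alongside as references.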

Streptococcus pneumoniae [2] = assay: Antibacterial activity against erythromycin-susceptible Streptococcus pneumoniae ATCC 49619 by broth microdilution method; method in brief: as §1
Streptococcus pyogenes [3] = assay: Antibacterial activity against clinically isolated erythromycin-susceptible Streptococcus pyogenes S2 by broth microdilution method; method in brief: as §1
Staphylococcus aureus [4] = assay: Antibacterial activity against clinically isolated penicillin-resistant Staphylococcus aureus by broth microdilution method
Method in brief: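 Clinical penicillin-resistant S. aureus isolate, not further characterized, tested in a Gram-positive panel. MIC was measured by broth microdilution following NCCL recommendations, with azithromycin and clarithromycin as references.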

Staphylococcus aureus [5] = assay: Antibacterial activity against methicillin-susceptible Staphylococcus aureus ATCC 29213 by broth microdilution method
Method in brief: (§2)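 MICs measured in vitro by broth microdilution following NCCL recommendations, against a Gram-positive panel of sensitive and resistant strains. Azithromycin and clarithromycin were tested alongside as references.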

Streptococcus pneumoniae [6] = assay: Antibacterial activity against erythromycin-resistant Streptococcus pneumoniae B1 expressing ermB gene by broth microdilution method; method in brief: as §2
Streptococcus pneumoniae [7] = assay: Antibacterial activity against erythromycin-resistant Streptococcus pneumoniae A22072 expressing mefA gene by broth microdilution method; method in brief: as §2
Streptococcus pneumoniae [8] = assay: Antibacterial activity against erythromycin-resistant Streptococcus pneumoniae AB11 expressing ermB and mefA genes by broth microdilution method; method in brief: as §2
Streptococcus pyogenes [9] = assay: Antibacterial activity against clinically isolated erythromycin-resistant Streptococcus pyogenes R2 by broth microdilution method; method in brief: as §2
Streptococcus pneumoniae [10] = assay: Potency index, ratio of EMA MIC to test compound MIC for erythromycin-resistant Streptococcus pneumoniae B1 expressing ermB gene
Streptococcus pneumoniae [11] = assay: Potency index, ratio of AZM MIC to test compound MIC for erythromycin-resistant Streptococcus pneumoniae B1 expressing ermB gene
Streptococcus pyogenes [12] = assay: Potency index, ratio of EMA MIC to test compound MIC for clinically isolated erythromycin-resistant Streptococcus pyogenes R2
Streptococcus pyogenes [13] = assay: Potency index, ratio of AZM MIC to test compound MIC for clinically isolated erythromycin-resistant Streptococcus pyogenes R2
Streptococcus pneumoniae [14] = assay: Potency index, ratio of EMA MIC to test compound MIC for erythromycin-resistant Streptococcus pneumoniae A22072 expressing mefA gene
Streptococcus pneumoniae [15] = assay: Potency index, ratio of AZM MIC to test compound MIC for erythromycin-resistant Streptococcus pneumoniae A22072 expressing mefA gene

SMILES | MIC (Staphylococcus aureus [1]) [µg/mL] | MIC (Streptococcus pneumoniae [2]) [µg/mL] | MIC (Streptococcus pyogenes [3]) [µg/mL] | MIC (Staphylococcus aureus [4]) [µg/mL] | MIC (Staphylococcus aureus [5]) [µg/mL] | MIC (Streptococcus pneumoniae [6]) [µg/mL] | MIC (Streptococcus pneumoniae [7]) [µg/mL] | MIC (Streptococcus pneumoniae [8]) [µg/mL] | MIC (Streptococcus pyogenes [9]) [µg/mL] | Ratio (Streptococcus pneumoniae [10]) | Ratio (Streptococcus pneumoniae [11]) | Ratio (Streptococcus pyogenes [12]) | Ratio (Streptococcus pyogenes [13]) | Ratio (Streptococcus pneumoniae [14]) | Ratio (Streptococcus pneumoniae [15])
CC[C@@H]1OC(=O)[C@H](C)[C@@H](O[C@H]2C[C@@](C)(OC)[C@@H](OC(=O)NNC(=O)/C=C/c3cccs3)[C@H](C)O2)[C@@H](C)[C@@H](O[C@@H]2O[C@H](C)C[C@H](N(C)C)[C@H]2O)[C@](C)(O)C[C@@H](C)CN(C)[C@H](C)[C@@H](OC(=O)NCc2ccc(OC)cc2)[C@]1(C)O | 0.5 (≈ 0.452 µM) | 0.25 (≈ 0.226 µM) | 0.25 (≈ 0.226 µM) | 2 (≈ 1.81 µM) | 1 (≈ 0.904 µM) | 0.5 (≈ 0.452 µM) | 0.03 (≈ 0.0271 µM) | 1 (≈ 0.904 µM) | 32 (≈ 28.9 µM) | 256 | 256 | – | – | – | –
CC[C@H]1OC(=O)[C@@H](C)[C@H](O[C@@H]2C[C@](C)(OC)[C@H](OC(=O)NNC(=O)/C=C/c3ccc(Br)cc3)[C@@H](C)O2)[C@H](C)[C@H](O[C@H]2O[C@@H](C)C[C@@H](N(C)C)[C@@H]2O)[C@@](C)(O)C[C@H](C)CN(C)[C@@H](C)[C@H](OC(=O)NCc2ccc(OC)cc2)[C@@]1(C)O | 1 (≈ 0.848 µM) | 0.25 (≈ 0.212 µM) | 0.5 (≈ 0.424 µM) | 2 (≈ 1.7 µM) | 2 (≈ 1.7 µM) | 0.5 (≈ 0.424 µM) | 0.25 (≈ 0.212 µM) | 1 (≈ 0.848 µM) | 16 (≈ 13.6 µM) | 256 | 256 | – | – | – | –
CC[C@H]1OC(=O)[C@@H](C)[C@H](O[C@@H]2C[C@](C)(OC)[C@H](OC(=O)NNC(=O)/C=C/c3ccc(Cl)cc3)[C@@H](C)O2)[C@H](C)[C@H](O[C@H]2O[C@@H](C)C[C@@H](N(C)C)[C@@H]2O)[C@@](C)(O)C[C@H](C)CN(C)[C@@H](C)[C@H](OC(=O)NCc2ccc(OC)cc2)[C@@]1(C)O | 0.5 (≈ 0.441 µM) | 0.5 (≈ 0.441 µM) | 0.5 (≈ 0.441 µM) | 2 (≈ 1.76 µM) | 2 (≈ 1.76 µM) | 0.25 (≈ 0.22 µM) | 0.12 (≈ 0.106 µM) | 1 (≈ 0.881 µM) | 4 (≈ 3.52 µM) | 512 | 512 | 32 | 32 | – | –
CC[C@H]1OC(=O)[C@@H](C)[C@H](O[C@H]2C[C@@](C)(OC)[C@@H](OC(=O)NNC(=O)/C=C/c3cccs3)[C@H](C)O2)[C@@H](C)[C@H](O[C@H]2O[C@@H](C)C[C@@H](N(C)C)[C@@H]2O)[C@@](C)(O)C[C@H](C)CN(C)[C@@H](C)[C@@H]2OC(=O)O[C@@]12C | 32 (≈ 33 µM) | 8 (≈ 8.25 µM) | 0.25 (≈ 0.258 µM) | 64 (≈ 66 µM) | 64 (≈ 66 µM) | 2 (≈ 2.06 µM) | 0.015 (≈ 0.0155 µM) | 4 (≈ 4.13 µM) | ≥ 128 | – | – | – | – | 512 | 256
CC[C@@H]1OC(=O)[C@H](C)[C@@H](O[C@H]2C[C@@](C)(OC)[C@@H](OC(=O)NNC(=O)/C=C/c3cc(OC)c(OC)c(OC)c3)[C@H](C)O2)[C@@H](C)[C@@H](O[C@@H]2O[C@H](C)C[C@H](N(C)C)[C@H]2O)[C@](C)(O)C[C@@H](C)CN(C)[C@H](C)[C@@H](OC(=O)NCc2ccccc2)[C@]1(C)O | 1 (≈ 0.862 µM) | 0.5 (≈ 0.431 µM) | 1 (≈ 0.862 µM) | 4 (≈ 3.45 µM) | 4 (≈ 3.45 µM) | 32 (≈ 27.6 µM) | 2 (≈ 1.72 µM) | 16 (≈ 13.8 µM) | 64 (≈ 55.2 µM) | – | – | – | – | – | –
CC[C@H]1OC(=O)[C@@H](C)[C@H](O[C@H]2C[C@@](C)(OC)[C@@H](OC(=O)NNC(=O)/C=C/c3ccc(Br)cc3)[C@H](C)O2)[C@@H](C)[C@H](O[C@H]2O[C@@H](C)C[C@@H](N(C)C)[C@@H]2O)[C@@](C)(O)C[C@H](C)CN(C)[C@@H](C)[C@@H]2OC(=O)O[C@@]12C | 4 (≈ 3.84 µM) | 4 (≈ 3.84 µM) | 1 (≈ 0.96 µM) | 8 (≈ 7.68 µM) | 4 (≈ 3.84 µM) | 8 (≈ 7.68 µM) | 0.25 (≈ 0.24 µM) | 4 (≈ 3.84 µM) | 16 (≈ 15.4 µM) | – | – | – | – | – | –
CC[C@@H]1OC(=O)[C@H](C)[C@@H](O[C@H]2C[C@@](C)(OC)[C@@H](OC(=O)NNC(=O)/C=C/c3ccccc3OC)[C@H](C)O2)[C@@H](C)[C@@H](O[C@@H]2O[C@H](C)C[C@H](N(C)C)[C@H]2O)[C@](C)(O)C[C@@H](C)CN(C)[C@H](C)[C@@H](OC(=O)NCc2ccc(OC)cc2)[C@]1(C)O | 1 (≈ 0.885 µM) | 0.25 (≈ 0.221 µM) | 0.25 (≈ 0.221 µM) | 4 (≈ 3.54 µM) | 4 (≈ 3.54 µM) | 4 (≈ 3.54 µM) | 0.25 (≈ 0.221 µM) | 8 (≈ 7.08 µM) | 64 (≈ 56.6 µM) | – | – | – | – | – | –
